ChEMBL document CHEMBL1158800, “Antineoplastic agents. 545. Isolation and structure of turbostatins 1-4 from the Asian marine mollusk Turbo stenogyrus” (2005)
Converted amounts (≈) assume the structure as drawn.

Key:
Type in all cases: functional
P388 [1] = experiment: In vivo antitumor activity against mouse P388 cells at 4 to 800 mg/ kg; settings: dose mg/ kg 4-800
P388 [2] = experiment: Growth inhibition of mouse P388 cells after 48 hrs by particle counting method; settings: P388, 48 h
Outline: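 Murine P388 lymphocytic leukemia cells in 10% horse serum/Fisher medium, preincubated 24 hrs. Serial dilutions of the compounds were added and cells grown 48 hrs. Cell numbers were counted with a Z1 Coulter particle counter, and the ED50 for growth inhibition was calculated.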

[3] = Growth inhibition of human MXPC3 cells after 48 hrs by particle counting method; settings: MXPC3, 48 h
MCF7 = experiment: Growth inhibition of human MCF7 cells after 48 hrs by particle counting method; settings: MCF7, 48 h
SF-268 = experiment: Growth inhibition of human SF268 cells after 48 hrs by particle counting method; settings: SF-268, 48 h
NCI-H460 = experiment: Growth inhibition of human NCI-H460 cells after 48 hrs by particle counting method; settings: NCI-H460, 48 h
KM-20L2 = experiment: Growth inhibition of human KM20L2 cells after 48 hrs by particle counting method; settings: KM-20L2, 48 h
DU-145 = experiment: Growth inhibition of human DU145 cells after 48 hrs by particle counting method; settings: DU-145, 48 h

| Compound | GI50 (P388 [2]) [µg/mL] | GI50 (MCF7) [µg/mL] | GI50 (NCI-H460) [µg/mL] | GI50 (DU-145) [µg/mL] | T/C (P388 [1]) | GI50 [3] [µg/mL] | GI50 (SF-268) [µg/mL] | GI50 (KM-20L2) [µg/mL] |
| --- | --- | --- | --- | --- | --- | --- | --- | --- |
| NCCS(=O)(=O)O [TAURINE] | – | – | – | – | 123 | – | – | – |
| CCCCCCCCCCC/C=C/[C@@H](O)[C@H](CO[C@@H]1O[C@H](CO)[C@@H](O)[C@H](O)[C@H]1O)NC(=O)CCCCCCCCCCCCCCC [TURBOSTATIN 1] | 0.27 (≈ 0.402 µM) | 0.44 (≈ 0.655 µM) | 0.34 (≈ 0.506 µM) | 1.6 (≈ 2.38 µM) | – | 0.71 (≈ 1.06 µM) | 0.98 (≈ 1.46 µM) | 0.35 (≈ 0.521 µM) |
| CCCCCCCCCCC/C=C/[C@@H](O)[C@H](CO[C@@H]1O[C@H](CO)[C@H](O)[C@H](O)[C@H]1O)NC(=O)CCCCCCCCCCCCCCCCC [TURBOSTATIN 4] | 0.29 (≈ 0.414 µM) | 0.44 (≈ 0.629 µM) | 0.49 (≈ 0.7 µM) | 2.6 (≈ 3.71 µM) | – | 0.93 (≈ 1.33 µM) | 1.5 (≈ 2.14 µM) | 0.41 (≈ 0.586 µM) |

Further molecules by falling GI50 (P388 [2]), results first:

| GI50 (P388 [2]) [µg/mL] | GI50 (MCF7) [µg/mL] | GI50 (NCI-H460) [µg/mL] | GI50 (DU-145) [µg/mL] | Compound | T/C (P388 [1]) | GI50 [3] [µg/mL] | GI50 (SF-268) [µg/mL] | GI50 (KM-20L2) [µg/mL] |
| --- | --- | --- | --- | --- | --- | --- | --- | --- |
| 0.25 (≈ 0.372 µM) | 0.48 (≈ 0.714 µM) | 0.55 (≈ 0.818 µM) | 2.6 (≈ 3.87 µM) | CCCCCCCCCCC/C=C/[C@@H](O)[C@H](CO[C@@H]1O[C@H](CO)[C@H](O)[C@H](O)[C@H]1O)NC(=O)CCCCCCCCCCCCCCC [TURBOSTATIN 3] | – | 1.6 (≈ 2.38 µM) | 1.9 (≈ 2.83 µM) | 0.48 (≈ 0.714 µM) |
| 0.15 (≈ 0.214 µM) | 0.39 (≈ 0.557 µM) | 0.53 (≈ 0.757 µM) | 1.7 (≈ 2.43 µM) | CCCCCCCCCCC/C=C/[C@@H](O)[C@H](CO[C@@H]1O[C@H](CO)[C@@H](O)[C@H](O)[C@H]1O)NC(=O)CCCCCCCCCCCCCCCCC [TURBOSTATIN 2] | – | 1 (≈ 1.43 µM) | 1.9 (≈ 2.71 µM) | 0.35 (≈ 0.5 µM) |
